Usually EC50 stands for the concentration needed to bring the measured effect to its halfway point. A high value points to a less potent agent. What is called IC50 is the midpoint of a concentration-inhibition curve. A high value points to lower potency.

For 15 compounds, EC50 and IC50 results are on record in ChEMBL document CHEMBL1139366, “Non-peptide macrocyclic histone deacetylase inhibitors” (J Med Chem, 2009).

For test [1], the system named is SK-MES-1. Description: Cytotoxicity against human SKMES1 cells after 72 hrs by trypan blue exclusion assay. It counts as functional, cell-based. To be noted: SK-MES-1, 72 h.
Test [2] can be described thus: Cytotoxicity against human primary lung fibroblasts after 72 hrs by trypan blue exclusion assay. It counts as ADME, cell-based. The note with it: Fibroblast.
For test [3], the system named is NCI-H69. The test is described as follows: Cytotoxicity against human NCI-H69 cells after 72 hrs by trypan blue exclusion assay. It counts as functional, cell-based. The note with it: NCI-H69, 72 h.
The target of test [4] is Histone deacetylase (HDAC1 and HDAC2) (Homo sapiens, UniProt Q13547+Q92769). Description: Inhibition of HDAC1/2 from human HeLa cells nuclear extract by cell free fluorimetric assay. Format: cell-based.
Test [5] has as its system DU-145. The test is described as follows: Cytotoxicity against human DU145 cells after 72 hrs by trypan blue exclusion assay. Format: functional, cell-based. The note with it: DU-145, 72 h. A digest of the protocol:
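DU-145 prostate cancer cells kept in recommended complete medium at 37 °C, 5% CO₂, passaged 24 h before dosing. Compounds taken from 10 mM DMSO stocks and diluted in DMSO plus fresh medium, final DMSO 0.1%; control wells got fresh medium only. Viability read by trypan blue staining after 72 h. EC₅₀ = concentration giving 50% loss of viability, from duplicate of four simultaneous experiments.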

For test [6], the system named is HMEC. The test is described as follows: Cytotoxicity against HMEC after 72 hrs by trypan blue exclusion assay. Format: ADME, cell-based. The note with it: Homo sapiens.
The target of test [7] is T1, Histone deacetylase 8 (Homo sapiens, UniProt Q9BY41).
T1 sequence (Q9BY41 whole entry): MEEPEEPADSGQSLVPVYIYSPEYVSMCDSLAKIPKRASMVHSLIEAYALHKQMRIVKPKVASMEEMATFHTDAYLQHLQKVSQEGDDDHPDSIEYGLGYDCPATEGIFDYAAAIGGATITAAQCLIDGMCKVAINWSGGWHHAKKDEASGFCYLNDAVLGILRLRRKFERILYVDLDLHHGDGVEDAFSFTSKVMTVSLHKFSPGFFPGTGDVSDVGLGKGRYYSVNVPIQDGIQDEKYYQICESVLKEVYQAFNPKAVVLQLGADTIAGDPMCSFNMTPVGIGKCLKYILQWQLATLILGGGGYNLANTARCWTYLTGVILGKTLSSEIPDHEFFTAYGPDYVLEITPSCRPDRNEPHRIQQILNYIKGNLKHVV
The test is described as follows: Inhibition of HDAC8 from human HeLa cells nuclear extract by cell free fluorimetric assay.

On to `CC[C@H]1OC(=O)[C@H](C)[C@@H](O)[C@H](C)[C@@H](O[C@@H]2O[C@H](C)C[C@H](N(C)Cc3ccc(-c4cn(CCCCCC(=O)NO)nn4)cc3)[C@H]2O)[C@](C)(OC)C[C@@H](C)C(=O)[C@H](C)[C@@H](O)[C@]1(C)O`, for which the EC50 was 1.95 µM in test [1]; over 10 µM in test [2]; 1.92 µM in test [3]; 3.29 µM in test [5]; over 10 µM in test [6]. The same compound registered an IC50 in test [4] of 0.0443 µM.

As for `CC[C@H]1OC(=O)[C@H](C)[C@@H](O[C@H]2C[C@@](C)(OC)[C@@H](O)[C@H](C)O2)[C@H](C)[C@@H](O[C@@H]2O[C@H](C)C[C@H](N(C)Cc3ccc(-c4cn(CCCCCC(=O)NO)nn4)cc3)[C@H]2O)[C@](C)(OC)C[C@@H](C)C(=O)[C@H](C)[C@@H](O)[C@]1(C)O`, the EC50 in test [1] was 2.15 µM; in test [2], over 10 µM; in test [3], 2.67 µM; in test [5], 2.98 µM; in test [6], over 10 µM. In test [4], this compound registered an IC50 of 0.037 µM.

Regarding `CC[C@H]1OC(=O)[C@H](C)[C@@H](O)[C@H](C)[C@@H](O[C@@H]2O[C@H](C)C[C@H](N(C)Cc3ccc(-c4cn(CCCCCCCC(=O)NO)nn4)cc3)[C@H]2O)[C@](C)(OC)C[C@@H](C)C(=O)[C@H](C)[C@@H](O)[C@]1(C)O`, the EC50 in test [1] is 4.45 µM; in test [2], over 10 µM; in test [3], 5.09 µM; in test [5] it was 5.78 µM; in test [6], over 10 µM. Further, in test [4], the IC50 is 0.123 µM.

In turn, `CC[C@H]1OC(=O)[C@H](C)[C@@H](O[C@H]2C[C@@](C)(OC)[C@@H](O)[C@H](C)O2)[C@H](C)[C@@H](O[C@@H]2O[C@H](C)C[C@H](N(C)Cc3ccc(-c4cn(CCCCCCCCCC(=O)NO)nn4)cc3)[C@H]2O)[C@](C)(OC)C[C@@H](C)C(=O)[C@H](C)[C@@H](O)[C@]1(C)O` displayed an IC50 in test [4] of 0.2234 µM.

As for `CC[C@H]1OC(=O)[C@H](C)[C@@H](O)[C@H](C)[C@@H](O[C@@H]2O[C@H](C)C[C@H](N(C)Cc3ccc(-c4cn(CCCCCC(=O)NO)nn4)cc3)[C@H]2O)[C@](C)(O)C[C@@H](C)CN(C)[C@H](C)[C@@H](O)[C@]1(C)O`, the figures for the IC50 in test [7] and in test [4] were 3.74 µM and 0.0888 µM, respectively. In addition, the EC50 in test [1] is 1.68 µM; in test [2], over 10 µM; in test [3] it was 1.77 µM; in test [5] it was 1.24 µM; in test [6], over 10 µM.

For the compound `CC[C@H]1OC(=O)[C@H](C)[C@@H](O[C@H]2C[C@@](C)(OC)[C@@H](O)[C@H](C)O2)[C@H](C)[C@@H](O[C@@H]2O[C@H](C)C[C@H](N(C)Cc3ccc(NC(=O)CCCCCCC(=O)NO)cc3)[C@H]2O)[C@](C)(O)C[C@@H](C)CN(C)[C@H](C)[C@@H](O)[C@]1(C)O` [AZITHROMYCINARYLALKYLHYDROXAMIC ACID], in test [4], the concentration for half-maximal inhibition (IC50) was found to be 0.1071 µM. Besides, the 50% effective concentration (EC50) in test [5] was over 25 µM.

Turning to `CC[C@H]1OC(=O)[C@H](C)[C@@H](O[C@H]2C[C@@](C)(OC)[C@@H](O)[C@H](C)O2)[C@H](C)[C@@H](O[C@@H]2O[C@H](C)C[C@H](N(C)Cc3ccc(-c4cn(CCCCCC(=O)NO)nn4)cc3)[C@H]2O)[C@](C)(O)C[C@@H](C)CN(C)[C@H](C)[C@@H](O)[C@]1(C)O`, the values for the IC50 in test [7] and in test [4] were 4.73 µM and 0.0916 µM, respectively. For the same compound, the EC50 in test [1] is 1.79 µM; in test [2], over 10 µM; in test [3], 1.92 µM; in test [5] it was 1.45 µM; in test [6] it was over 10 µM.

In the case of `CC[C@H]1OC(=O)[C@H](C)[C@@H](O[C@H]2C[C@@](C)(OC)[C@@H](O)[C@H](C)O2)[C@H](C)[C@@H](O[C@@H]2O[C@H](C)C[C@H](N(C)Cc3ccc(-c4cn(CCCCCCCC(=O)NO)nn4)cc3)[C@H]2O)[C@](C)(OC)C[C@@H](C)C(=O)[C@H](C)[C@@H](O)[C@]1(C)O`, the EC50 in test [1] is 4.89 µM; in test [2] it was over 10 µM; in test [3] it was 5.67 µM; in test [5], 6.97 µM; in test [6] it was over 10 µM. This compound had an IC50 in test [4] of 0.0556 µM.

As for `CC[C@H]1OC(=O)[C@H](C)[C@@H](O)[C@H](C)[C@@H](O[C@@H]2O[C@H](C)C[C@H](N(C)Cc3ccc(-c4cn(CCCCCCCC(=O)NO)nn4)cc3)[C@H]2O)[C@](C)(O)C[C@@H](C)CN(C)[C@H](C)[C@@H](O)[C@]1(C)O`, the IC50 in test [7] stood at 6.78 µM; in test [4], 0.0724 µM. The EC50 in test [1] was 4.67 µM; in test [2], over 10 µM; in test [3], 3.99 µM; in test [5], 5.68 µM; in test [6], over 10 µM.

In test [4], `CC[C@H]1OC(=O)[C@H](C)[C@@H](O)[C@H](C)[C@@H](O[C@@H]2O[C@H](C)C[C@H](N(C)Cc3ccc(NC(=O)CCCCCCC(=O)NO)cc3)[C@H]2O)[C@](C)(O)C[C@@H](C)CN(C)[C@H](C)[C@@H](O)[C@]1(C)O` [DESCLASINOSE AZITHROMYCINARYLALKYL HYDROXAMATE] registered a concentration for half-maximal inhibition (IC50) of 0.1098 µM. The concentration giving a half-maximal response (EC50) in test [5] was under 25 µM.

`CC[C@H]1OC(=O)[C@H](C)[C@@H](O[C@H]2C[C@@](C)(OC)[C@@H](O)[C@H](C)O2)[C@H](C)[C@@H](O[C@@H]2O[C@H](C)C[C@H](N(C)Cc3ccc(-c4cn(CCCCCCCC(=O)NO)nn4)cc3)[C@H]2O)[C@](C)(O)C[C@@H](C)CN(C)[C@H](C)[C@@H](O)[C@]1(C)O`: the concentration for half-maximal inhibition (IC50) is 7.13 µM in test [7] and 0.0589 µM in test [4]. Also, the EC50 in test [1] was 4.89 µM; in test [2], over 10 µM; in test [3] it was 4.56 µM; in test [5] it was 5.89 µM; in test [6] it was over 10 µM.

As for `O=C(CCCCCCC(=O)Nc1ccccc1)NO` [VORINOSTAT], it took 2.12 µM to reach a half-maximal effect in test [5] (EC50).

In the case of `CC[C@H]1OC(=O)[C@H](C)[C@@H](O[C@H]2C[C@@](C)(OC)[C@@H](O)[C@H](C)O2)[C@H](C)[C@@H](O[C@@H]2O[C@H](C)C[C@H](N(C)Cc3ccc(-c4cn(CCCCCCCCCC(=O)NO)nn4)cc3)[C@H]2O)[C@](C)(O)C[C@@H](C)CN(C)[C@H](C)[C@@H](O)[C@]1(C)O`, the IC50 in test [4] is 0.2267 µM.

With `CC[C@H]1OC(=O)[C@H](C)[C@@H](O[C@H]2C[C@@](C)(OC)[C@@H](O)[C@H](C)O2)[C@H](C)[C@@H](O[C@@H]2O[C@H](C)C[C@H](N(C)Cc3ccc(-c4cn(CCCCCCCCC(=O)NO)nn4)cc3)[C@H]2O)[C@](C)(OC)C[C@@H](C)C(=O)[C@H](C)[C@@H](O)[C@]1(C)O`, the EC50 was 7.12 µM in test [1]; over 10 µM in test [2]; 7.29 µM in test [3]; 8.14 µM in test [5]; over 10 µM in test [6]. In test [4], the IC50 turned out to be 0.1698 µM.

For the compound `CC[C@H]1OC(=O)[C@H](C)[C@@H](O[C@H]2C[C@@](C)(OC)[C@@H](O)[C@H](C)O2)[C@H](C)[C@@H](O[C@@H]2O[C@H](C)C[C@H](N(C)Cc3ccc(-c4cn(CCCCCCCCC(=O)NO)nn4)cc3)[C@H]2O)[C@](C)(O)C[C@@H](C)CN(C)[C@H](C)[C@@H](O)[C@]1(C)O`, the 50% inhibitory concentration (IC50) in test [7] was determined as 11.1 µM; in test [4] it was 0.1455 µM. For the same compound, the EC50 in test [1] was 7.54 µM; in test [2] it was over 10 µM; in test [3], 8.45 µM; in test [5], over 10 µM; in test [6], over 10 µM.
